According to ChEMBL document CHEMBL3865814, “Chemical Constituents Isolated from the Root Bark of Cudrania tricuspidata and Their Potential Neuroprotective Effects” (J Nat Prod, 2016):

Experiments:
Type in all cases: functional, cell-based
[1] = Neuroprotective activity in human SH-SY5Y cells assessed as reduction in 1-methyl-4-phenylpyridinium ion-induced cell death after 48 hrs by MTT assay
How it was run: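 SH-SY5Y cells in DMEM with 10% heat-inactivated FBS and 1% penicillin/streptomycin were seeded at 2 × 10^4 cells/well for 24 h, then exposed to 2 mM MPP+ for 48 h. MTT (0.5 mg/mL in PBS) was added for 4 h at 37 °C, formazan dissolved in DMSO and absorbance read at 540 nm. EC50 is the concentration giving half-maximal protection, mean of triplicates.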

[2] = Neuroprotective activity in human SH-SY5Y cells assessed as reduction in oxygen glucose deprivation-induced cell death incubated for 16 hrs under hypoxic condition followed by incubation for 24 hrs under normoxic condition by MTT assay
How it was run: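 After 24 h plating (2 × 10^4/well, DMEM with 10% FBS and glucose), medium was switched to serum- and glucose-free RPMI and samples or vehicle added. Cells were held 16 h under 95% N2/5% CO2, then reoxygenated 24 h in RPMI with 10% FBS and glucose at 37 °C. Viability was by MTT at A540. EC50 is half-maximal protection, mean of triplicates.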

[3] = Neuroprotective activity in human SH-SY5Y cells assessed as reduction in 6-OHDA-induced cell death measured after 24 hrs by MTT assay
How it was run: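 Cells were seeded at 2 × 10^4 per well and grown 24 h in DMEM with 10% heat-inactivated FBS at 37 °C under 5% CO2. They were then co-treated with graded sample concentrations and 100 μM 6-OHDA for 24 h. Viability was by MTT (0.5 mg/mL, 4 h, 37 °C), DMSO solubilization and A540. EC50 is half-maximal protection, mean of triplicate determinations.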

| SMILES | EC50 [1] [µM] | EC50 [2] [µM] | EC50 [3] [µM] |
| --- | --- | --- | --- |
| C=CC(C)(C)c1c(O)cc(O)c2c(=O)c3c4c(c(O)cc3oc12)O[C@@H](C(C)(C)O)C4 | > 50 | 12.2 | – |
| C=C(C)C(=O)Cc1c(OC)c(O)cc2oc3c4c(cc(O)c3c(=O)c12)OC(CO)C4(C)C (stereo not given) | > 50 | 13.2 | – |
| COC(=O)c1ccc(O)cc1O [METHYL 2,4-DIHYDROXYBENZOATE] | > 50 | 35.5 | – |
| CC1Oc2cc3oc4c5c(c(O)cc4c(=O)c3c(O)c2C1(C)C)OC(C(C)(C)O)C5 (stereo not given) | > 50 | 6 | – |
| CCCCCCCC/C=C\CCCCCCCC(=O)O [OLEIC ACID] | – | – | 9.5 |
| C=CC(C)(C)c1c(OC)cc(O)c2c(=O)c3c(cc(O)c4oc(C(C)(C)O)cc43)oc12 | 10.3 | > 50 | – |
| CC1(C)C=Cc2c(c(O)cc3oc4c5c(cc(O)c4c(=O)c23)OC(CO)C5(C)C)O1 (stereo not given) | > 50 | 8.9 | – |
| C=C(C)[C@@H]1CC[C@]2(C(=O)O)CC[C@]3(C)[C@H](CC[C@@H]4[C@@]5(C)CC[C@H](O)C(C)(C)[C@@H]5CC[C@]43C)[C@@H]12 [BETULINIC ACID] | 4.3 | – | – |
| CC(C)=CCc1c(O)c(O)cc2oc3c4c(cc(O)c3c(=O)c12)OC(C)C4(C)C (stereo not given) [CUDRATRICUSXANTHONE J] | 8.1 | > 50 | – |
| O=c1ccoc2cc(O)cc(O)c12 | – | – | 1.9 |
| CC(C)=CCOc1c2occc2cc2ccc(=O)oc12 [PENTOSALEN] | > 50 | 8.4 | – |
| CC(C)=CCOc1c2ccoc2cc2oc(=O)ccc12 [ISOIMPERATORIN] | > 50 | 3.5 | 9.2 |
| C=C1CC[C@H](O)C(C)(C)[C@@H]1CC/C(C)=C/CC/C=C(\C)CC/C=C(\C)CCC=C(C)C | > 50 | 6.5 | 7.2 |
| CC1(C)CC[C@]2(C)CC[C@]3(C)[C@H]4CC=C5[C@@H](CC[C@H](O)C5(C)C)[C@]4(C)CC[C@@]3(C)[C@@H]2C1 [GLUTINOL] | – | – | 12.9 |
| COc1c(C(C)=O)ccc2c1C=CC(C)(C)O2 | > 50 | 22.3 | – |
| COCc1ccc(O)cc1 | > 50 | 7.9 | – |
| CC(C)=CCc1cc2ccc(=O)oc2cc1O [DEMETHYLSUBEROSIN] | 0.2 | 8.6 | – |

| SMILES | EC50 [1] [µM] | EC50 [2] [µM] | EC50 [3] [µM] |
| --- | --- | --- | --- |
| CC1Oc2cc3oc4c5c(c(O)cc4c(=O)c3c(O)c2C1(C)C)OC(C)(C)C(O)C5 (stereo not given) | > 50 | 23.6 | – |
| CC1Oc2cc(O)c3c(=O)c4c5c(c(O)cc4oc3c2C1(C)C)OC(C)(C)C=C5 (stereo not given) | > 50 | 3.5 | – |
| C[C@H]1[C@H](C)CC[C@]2(C)CC[C@]3(C)C(=CC[C@@H]4[C@@]5(C)CC[C@H](O)C(C)(C)[C@@H]5CC[C@]43C)[C@H]12 | > 50 | 13.3 | – |
| NCCC(=O)N[C@@H](Cc1c[nH]cn1)C(=O)O [CARNOSINE] | – | 3 | – |
| C=CC(C)(C)c1c(O)cc(O)c2c(=O)c3c4c(c(O)cc3oc12)OC(C)(C)C=C4 | > 50 | 33.3 | – |
| COc1cc(/C=C/C(=O)CC(=O)/C=C/c2ccc(O)c(OC)c2)ccc1O [CURCUMIN] | – | – | 6.2 |
| O=Cc1ccc(O)cc1 [4-HYDROXYBENZALDEHYDE] | – | – | 30.2 |
| CC(C)=CCc1c2c(c(O)c3c(=O)c4ccc(O)c(O)c4oc13)C(C)(C)C(C)O2 (stereo not given) | > 50 | 17.2 | – |
| C=CC(C)(C)c1c(OC)cc(O)c2c(=O)c3c(CC=C(C)C)c(O)c(O)cc3oc12 [CUDRAXANTHONE D] | > 50 | 4.8 | – |
| C=C(C)C(O)Cc1c(OC)c(O)cc2oc3c4c(cc(O)c3c(=O)c12)OC(CO)C4(C)C (stereo not given) | > 50 | 28.5 | – |
| CC(C)=CC1Oc2cc(O)ccc2-c2oc3cc4c(c(O)c3c(=O)c21)C=CC(C)(C)O4 (stereo not given) [CUDRAFLAVONE A] | > 50 | 13.5 | 15.5 |
| CC1(C)C=Cc2cc3ccc(=O)oc3cc2O1 [XANTHYLETIN] | – | – | 8 |
| CC1(C)CCc2cc(C3CC(=O)c4c(O)cc5c(c4O3)CCC(C)(C)O5)c(O)cc2O1 (stereo not given) | – | – | 9.1 |
| CC1(C)C=Cc2c(c(O)cc3c(=O)c4c(O)c5c(cc4oc23)OC(CO)C5(C)C)O1 (stereo not given) | > 50 | 11.2 | – |
| C=CC(C)(C)c1c(OC)cc(O)c2c(=O)c3c(CC(O)C(=C)C)c(O)c(O)cc3oc12 (stereo not given) | > 50 | 2.9 | – |
| CC(C)=CCc1c(O)c(O)cc2c(=O)c3c4c(c(O)cc3oc12)C(C)(C)C(C)O4 (stereo not given) | > 50 | 34.9 | – |
